Results published in ChEMBL document CHEMBL4052637, “Discovery and Characterization of R/S-N-3-Cyanophenyl-N'-(6-tert-butoxycarbonylamino-3,4-dihydro-2,2-dimethyl-2H-1-benzopyran-4-yl)urea, a New Histone Deacetylase Class III Inhibitor Exerting Antiproliferative Activity against Cancer Cell Lines” (J Med Chem, 2017).
Activity calls are given as the source filed them. No cut-off for these calls is given here.

Columns and labels:
[1] = Selectivity index, ratio of IC50 for mouse astrocytes to IC50 for human T98G cells
Hs 683 [2] = assay: Antiproliferative activity against human Hs683 cells after 72 hrs by MTT assay; assay type: functional, cell-based; settings: Hs 683, 72 h
How it was run: (§1)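 MTT assay: cells in RPMI 1640 with 10% heat-inactivated FCS at 37 °C and 5% CO2 were seeded 24 h before treatment. They were exposed 72 h to compound at 0.01–100 μM, with DMSO as solvent.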

[3] = target: Histone deacetylase 8 (Homo sapiens) (UniProt Q9BY41); assay: Inhibition of recombinant human HDAC8 expressed in Escherichia coli at 0.1 to 100 uM using Fluor-de-Lys-HDAC8 as substrate after 15 mins by fluorescence assay
Chain of Histone deacetylase 8 (Homo sapiens) (Q9BY41 whole entry): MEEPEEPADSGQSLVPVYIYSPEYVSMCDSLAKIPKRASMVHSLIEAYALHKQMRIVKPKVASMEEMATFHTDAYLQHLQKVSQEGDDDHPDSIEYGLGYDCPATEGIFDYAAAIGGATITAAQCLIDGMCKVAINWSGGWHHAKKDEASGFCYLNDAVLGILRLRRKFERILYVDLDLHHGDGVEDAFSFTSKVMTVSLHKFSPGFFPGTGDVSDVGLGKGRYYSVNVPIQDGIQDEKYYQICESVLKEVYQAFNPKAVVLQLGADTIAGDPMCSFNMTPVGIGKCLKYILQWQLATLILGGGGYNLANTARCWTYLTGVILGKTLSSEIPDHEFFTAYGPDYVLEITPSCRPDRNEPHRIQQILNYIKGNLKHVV

[4] = target: T1, NAD-dependent protein deacetylase sirtuin-1 (Homo sapiens) (UniProt Q96EB6); assay: Inhibition of SIRT1 in human U373 cells assessed as increase of histone H4 acetylation after 8 hrs by Western blotting method; assay type: cell-based
T1 sequence (whole entry): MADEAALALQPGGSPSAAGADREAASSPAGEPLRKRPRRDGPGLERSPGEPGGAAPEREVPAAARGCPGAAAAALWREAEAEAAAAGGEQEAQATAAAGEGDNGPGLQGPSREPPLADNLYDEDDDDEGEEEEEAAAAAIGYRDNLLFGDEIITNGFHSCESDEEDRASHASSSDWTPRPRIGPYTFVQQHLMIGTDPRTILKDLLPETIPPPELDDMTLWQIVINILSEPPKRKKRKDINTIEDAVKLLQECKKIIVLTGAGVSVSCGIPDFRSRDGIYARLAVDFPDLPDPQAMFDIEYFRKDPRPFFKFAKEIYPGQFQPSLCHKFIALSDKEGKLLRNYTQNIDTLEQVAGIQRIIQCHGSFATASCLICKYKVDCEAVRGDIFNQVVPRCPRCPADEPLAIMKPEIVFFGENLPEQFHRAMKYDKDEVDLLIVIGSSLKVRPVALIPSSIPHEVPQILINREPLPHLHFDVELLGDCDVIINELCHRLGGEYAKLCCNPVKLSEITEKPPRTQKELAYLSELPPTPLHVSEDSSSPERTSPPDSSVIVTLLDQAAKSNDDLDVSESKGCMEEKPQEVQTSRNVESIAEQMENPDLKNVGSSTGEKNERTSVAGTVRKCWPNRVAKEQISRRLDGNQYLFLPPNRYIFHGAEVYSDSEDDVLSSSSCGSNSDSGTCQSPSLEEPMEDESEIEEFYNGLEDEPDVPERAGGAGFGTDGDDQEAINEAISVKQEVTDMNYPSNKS

Hs 683 [5] = assay: Cell cycle arrest in human Hs683 cells assessed as accumulation at G1 phase at IC50 after 24 to 48 hrs by propidium iodide staining-based flow cytometry; assay type: functional
How it was run: (§2)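 Cells were exposed to compound at the IC50 for each line from the 72 h MTT assay, or to a reference HDAC inhibitor at 2 μM. Cell cycle distribution was analyzed after 24 and 48 h. Results are mean ± SD of three independent experiments, with p values against control cells.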

U-373MG ATCC = assay: Cell cycle arrest in human U373 cells assessed as accumulation at G1 phase at IC50 after 24 to 48 hrs by propidium iodide staining-based flow cytometry; assay type: functional; how it was run: as §2
Hs 683 [6] = assay: Inhibition of spheroid forming capacity of human Hs683 cells assessed as decrease in surface area of tumor spheroids at 5 to 10 uM treated for 24 hrs measured after 96 hrs by bright field microscopic method; assay type: functional, cell-based
How it was run: (§3)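 Spheroids formed from 1 × 10^3 cells in 25 μL. Cells were pretreated 24 h with compound then left untreated 96 h, or untreated spheroids were cultured 96 h with compound. Surface measured from bright-field images; volume in voxels from 3D plots after image segmentation. Mean ± SD of three independent experiments.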

Hs 683 [7] = assay: Inhibition of spheroid forming capacity of human Hs683 cells assessed as decrease in volume of multicellular tumor spheroids at 5 to 10 uM treated for 24 hrs measured after 96 hrs by bright field microscopic method; assay type: functional, cell-based; how it was run: as §3
PBMC = assay: Cytotoxicity against human PBMC assessed as decrease in cell viability at 1 to 100 uM after 24 to 48 hrs; assay type: cell-based
SW1573 = assay: Antiproliferative activity against human SW1573 cells after 72 hrs by MTT assay; assay type: functional, cell-based; how it was run: as §1
KBC1 = assay: Antiproliferative activity against human KBC1 cells overexpressing ABCB1 after 72 hrs by MTT assay; assay type: functional, cell-based; how it was run: as §1
Hs 683 [8] = assay: Induction of apoptosis in human Hs683 cells at 10 uM after 72 hrs by TUNEL method relative to control; assay type: functional
[9] = target: T1, NAD-dependent protein deacetylase sirtuin-1 (Homo sapiens); assay: Inhibition of SIRT1 in human U373 cells assessed as increase of histone H4 acetylation at 1 uM after 8 hrs by Western blotting method relative to control; assay type: cell-based
Hs 683 [10] = assay: Antiproliferative activity against human Hs683 cells transfected with SIRT1/2 siRNA at IC50 for MTT assay after 72 hrs by time-lapse videomicroscopy; assay type: functional, cell-based
CCRF-CEM = assay: Growth inhibition of human CCRF-CEM cells after 48 hrs by SRB assay; assay type: functional
HL-60(TB) = assay: Growth inhibition of human HL-60(TB) cells after 48 hrs by SRB assay; assay type: functional; settings: HL-60, 48 h
HOP-62 = assay: Growth inhibition of human HOP62 cells after 48 hrs by SRB assay; assay type: functional; settings: HOP-62, 48 h
HCT-15 = assay: Growth inhibition of human HCT15 cells after 48 hrs by SRB assay; assay type: functional; settings: HCT-15, 48 h
KM12 = assay: Growth inhibition of human KM12 cells after 48 hrs by SRB assay; assay type: functional; settings: KM12, 48 h
SNB-19 = assay: Growth inhibition of human SNB19 cells after 48 hrs by SRB assay; assay type: functional; settings: SNB-19, 48 h
SNB-75 = assay: Growth inhibition of human SNB75 cells after 48 hrs by SRB assay; assay type: functional; settings: SNB-75, 48 h
MDA-MB-435 = assay: Growth inhibition of human MDA-MB-435 cells after 48 hrs by SRB assay; assay type: functional; settings: MDA-MB-435, 48 h
UO-31 = assay: Growth inhibition of human UO31 cells after 48 hrs by SRB assay; assay type: functional; settings: UO-31, 48 h
MCF7 = assay: Growth inhibition of human MCF7 cells after 48 hrs by SRB assay; assay type: functional; settings: MCF7, 48 h
T47D = assay: Growth inhibition of human T47D cells after 48 hrs by SRB assay; assay type: functional

In the case of `CC(C)(C)OC(=O)Nc1ccc2c(c1)C(NC(=O)Nc1cccc(C#N)c1)CC(C)(C)O2` (stereo not given), the “Ratio IC50” value [1] is reported as >10, the IC50 (Hs 683 [2]) is reported as 4 to 5.8 µM and the inhibition [3] is reported as “inactive”. For the same compound, the inhibition [4] was “Dose-dependent effect”, the Activity (Hs 683 [5]) was “Active” and the Activity (U-373MG ATCC) was “Active”. The inhibition (Hs 683 [6]) was “Active”, the inhibition (Hs 683 [7]) was “Active” and the Activity (PBMC) was “Non-Toxic”. For the same compound, the Activity (SW1573) was “Active”, the Activity (KBC1) was “Active” and the Activity (Hs 683 [8]) was 25%. For the same compound, the fold change (FC) [9] was 1.1, the Activity (Hs 683 [10]) was “Active” and the GI50 (CCRF-CEM) was 3.31 µM. For the same compound, the GI50 (HL-60(TB)) was 2.57 µM, the GI50 (HOP-62) was 5.01 µM and the GI50 (HCT-15) was 2 µM. The GI50 (KM12) was 4.07 µM, the GI50 (SNB-19) was 3.72 µM and the GI50 (SNB-75) was 5.89 µM. It also gave a GI50 (MDA-MB-435) of 1.48 µM, a GI50 (UO-31) of 4.27 µM and a GI50 (MCF7) of 2.14 µM. The GI50 (T47D) was 2.69 µM.
